In article PMC2871304 (Biochemistry, 2010):

How the values were obtained:
[1] = MFTIR, secondary structure of microfibrils in air; assay type: physicochemical; conditions: amide I region deconvoluted
Method in brief: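 Aβ(1-42) fibrils, formed by incubating 100 μM peptide in dilute HCl for 2 days at 37°C, were deposited on gold-coated substrates. Infrared microscopy was done in reflection mode at 4 cm−1 resolution with a liquid-nitrogen-cooled MCT detector.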

[2] = Circular dichroism, secondary structure content; assay type: physicochemical; conditions: CD at 37°C, filtered (10K MWCO) samples
Method in brief: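 Microfibrils were measured by CD at 37°C before and after enzymatic degradation (24 or 48 h). Spectra were taken at 12 nm·sec−1 and 1 nm resolution, with 4 scans averaged. Enzyme-only solutions were subtracted. Data were expressed as molar residue ellipticity using 42 residues and 0.3 mM peptide. Secondary-structure content was estimated by a published method.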

[3] = target: insulin degrading enzyme (IDE) (Homo sapiens, UniProt P14735); assay: Enzymatic degradation of Aβ fibrils by insulin degrading enzyme; assay type: in vitro ADME; conditions: IDE 50 μg/mL, 48 h, 0.1 M phosphate buffer pH 7.4, 37°C; AFM
Method in brief: (§1)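 Fibrils were made from Aβ(1-42): 5 mM in DMSO, sonicated 10 min at 37°C, diluted to 100 μM in 10 mM HCl, sonicated 30 min, filtered through 10,000 MWCO, then held 2 days at 37°C. After enzyme treatment, fibrils on gold-coated substrates were imaged by tapping-mode AFM in air with a 3 N/m silicon cantilever. Tip-convolution calibration gave true dimensions.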

[4] = tested on: protease XIV; assay: Enzymatic degradation of Aβ fibrils by protease XIV; assay type: in vitro ADME; conditions: protease XIV 100 μg/mL, 24 h, 0.1 M phosphate buffer pH 7.4, 37°C; MALDI-TOF
Method in brief: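 Fibrils from 100 μM Aβ(1-42) were aged 2 days at 37°C, then digested with the enzyme. Products (about 1 μg/mL peptide) were mixed with saturated sinapic acid in ACN/0.1% TFA (1:2) and run by MALDI-TOF over 20–5000 Da. Enzyme alone served as control. Cleavage patterns were inferred from substrate specificity (C-terminal to aromatic and basic residues) and fragment masses.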

[5] = target: neprilysin (NEP) (Homo sapiens, UniProt P08473); assay: Enzymatic degradation of Aβ fibrils by neprilysin; assay type: in vitro ADME; conditions: NEP 50 μg/mL, 48 h, 0.1 M phosphate buffer pH 7.4, 37°C; AFM
neprilysin (NEP), sequence (P08473 whole entry, species assumed): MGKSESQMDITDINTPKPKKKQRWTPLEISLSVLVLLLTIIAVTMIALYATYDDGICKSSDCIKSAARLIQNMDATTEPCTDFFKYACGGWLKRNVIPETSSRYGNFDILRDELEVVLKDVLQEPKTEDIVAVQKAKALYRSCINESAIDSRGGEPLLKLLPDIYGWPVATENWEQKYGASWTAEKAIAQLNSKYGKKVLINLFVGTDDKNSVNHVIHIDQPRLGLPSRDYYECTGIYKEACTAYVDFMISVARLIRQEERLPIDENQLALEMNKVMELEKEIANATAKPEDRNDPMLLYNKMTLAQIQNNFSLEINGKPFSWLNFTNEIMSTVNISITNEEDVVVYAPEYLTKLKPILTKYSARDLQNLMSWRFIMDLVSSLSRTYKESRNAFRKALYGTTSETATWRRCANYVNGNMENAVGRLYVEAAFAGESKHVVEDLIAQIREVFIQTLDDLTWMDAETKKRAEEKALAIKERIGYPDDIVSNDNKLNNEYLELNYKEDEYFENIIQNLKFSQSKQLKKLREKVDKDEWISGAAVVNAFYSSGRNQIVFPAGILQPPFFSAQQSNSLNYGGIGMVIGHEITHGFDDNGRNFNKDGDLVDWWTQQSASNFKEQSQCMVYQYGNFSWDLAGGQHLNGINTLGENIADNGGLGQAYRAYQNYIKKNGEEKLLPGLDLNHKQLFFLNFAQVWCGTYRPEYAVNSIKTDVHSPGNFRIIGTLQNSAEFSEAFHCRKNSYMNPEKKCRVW
Method in brief: as §1

For “Aβ microfibrils: Fibrils of purchased Aβ(1-42) peptide, incubated in DMSO/10 mM HCl at 37°C for 2 days”, the “alpha-helix and random coil content” value [1] was 12±2%, the beta-sheet content [1] was 71±8% and the turns content [1] was 17±5%. For the same substance, the “beta-strand structures, filtered samples” value [2] was 18±3%, the “degradation on exposure to IDE” value [3] was “almost no significant degradation” and the “full-length Aβ(1-42) after degradation by protease XIV” value [4] was “no full-length Aβ(1-42) peptides”. The “degradation on exposure to NEP” value [5] was “almost no significant degradation”.
